Experimental data from ChEMBL document CHEMBL3576825, “Antineoplastic agents. 600. From the South Pacific Ocean to the silstatins” (J Nat Prod, 2015).

Legend:
[1] = Cytotoxicity against human KM20L2 cells after 48 hrs by sulforhodamine B assay; assay type: functional; conditions: KM-20L2, 48 h
How it was run: (§1)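 NCI standard SRB protocol. Cells were seeded in 5% FBS/RPMI-1640 and incubated 24 h, then given serial dilutions of compound for 48 h. Plates were fixed with trichloroacetic acid, stained with sulforhodamine B and read by microplate reader. GI50, the concentration giving a 50% reduction in net protein increase, was calculated from optical density data.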

[2] = test system: SF-268; test: Cytotoxicity against human SF268 cells after 48 hrs by sulforhodamine B assay; assay type: functional; conditions: SF-268, 48 h; how it was run: as §1
[3] = test system: MCF7; test: Cytotoxicity against human MCF7 cells after 48 hrs by sulforhodamine B assay; assay type: functional; conditions: MCF7, 48 h; how it was run: as §1
[4] = test system: DU-145; test: Cytotoxicity against human DU145 cells after 48 hrs by sulforhodamine B assay; assay type: functional; conditions: DU-145, 48 h; how it was run: as §1
[5] = Cytotoxicity against human BxPC3 cells after 48 hrs by sulforhodamine B assay; assay type: functional; conditions: BXPC-3, 48 h; how it was run: as §1
[6] = test system: NCI-H460; test: Cytotoxicity against human NCI-H460 cells after 48 hrs by sulforhodamine B assay; assay type: functional; conditions: NCI-H460, 48 h; how it was run: as §1
[7] = Cytotoxicity against human CRL2221 cells after 48 hrs by sulforhodamine B assay; assay type: cell-based
[8] = Cytotoxicity against human MCF10A cells after 48 hrs by sulforhodamine B assay; assay type: cell-based, MCF-10A

| Compound | GI50 [1] | GI50 [2] | GI50 [3] | GI50 [4] | GI50 [5] | GI50 [6] | GI50 at 48 h [7] | GI50 at 48 h [8] |
| --- | --- | --- | --- | --- | --- | --- | --- | --- |
| CC[C@H](C)[C@H]1OC(=O)[C@H](C(C)C)NC(=O)[C@H](C)OC(=O)[C@@H](C(C)C)NC(=O)[C@@H]([C@@H](C)CC)OC(=O)[C@H](C(C)C)NC(=O)[C@H](C)OC(=O)[C@@H](C(C)C)NC(=O)[C@@H](CC(C)C)OC(=O)[C@H](C(C)C)NC(=O)[C@H](C)OC(=O)[C@@H](C(C)C)NC1=O | 0.23 nM | 1.6 nM | 0.27 nM | 0.75 nM | 0.29 nM | 0.39 nM | – | – |
| CC(C)C[C@H]1OC(=O)[C@H](C(C)C)NC(=O)[C@H](C)OC(=O)[C@@H](C(C)C)NC(=O)[C@@H](CC(C)C)OC(=O)[C@H](C(C)C)NC(=O)[C@H](C)OC(=O)[C@@H](C(C)C)NC(=O)[C@@H](CC(C)C)OC(=O)[C@H](C(C)C)NC(=O)[C@H](C)OC(=O)[C@@H](C(C)C)NC1=O | 0.14 nM | 0.18 nM | 0.095 nM | 0.36 nM | 0.69 nM | 0.61 nM | – | – |
| CC(C)C[C@H]1OC(=O)[C@H](Cc2ccc(OC(C)(C)C)cc2)NC(=O)[C@H](C)OC(=O)[C@@H](C(C)C)NC(=O)[C@@H](CC(C)C)OC(=O)[C@H](C(C)C)NC(=O)[C@H](C)OC(=O)[C@@H](C(C)C)NC(=O)[C@@H](CC(C)C)OC(=O)[C@H](C(C)C)NC(=O)[C@H](C)OC(=O)[C@@H](C(C)C)NC1=O | 3.8 nM | 2 nM | 3.3 nM | 8.6 nM | 24 nM | 23 nM | – | – |
| CC(C)C[C@H]1OC(=O)[C@H](C(C)C)NC(=O)[C@H](C)OC(=O)[C@@H](C(C)C)NC(=O)[C@@H](CC(C)C)OC(=O)[C@H]([C@@H](C)O)NC(=O)[C@H](C)OC(=O)[C@@H](C(C)C)NC(=O)[C@@H](CC(C)C)OC(=O)[C@H](C(C)C)NC(=O)[C@H](C)OC(=O)[C@@H](C(C)C)NC1=O | 2.9 nM | 2.7 nM | 1.9 nM | 5.2 nM | 3.5 nM | 2.8 nM | – | – |
| CC(C)C[C@H]1OC(=O)[C@H](Cc2ccc(O)cc2)NC(=O)[C@H](C)OC(=O)[C@@H](C(C)C)NC(=O)[C@@H](CC(C)C)OC(=O)[C@H](C(C)C)NC(=O)[C@H](C)OC(=O)[C@@H](C(C)C)NC(=O)[C@@H](CC(C)C)OC(=O)[C@H](C(C)C)NC(=O)[C@H](C)OC(=O)[C@@H](C(C)C)NC1=O | 0.9 nM | 3.3 nM | 1.3 nM | 4.2 nM | 4.1 nM | 3 nM | – | – |
| CC(C)[C@@H]1NC(=O)[C@H](C)OC(=O)[C@@H](C(C)C)NC(=O)[C@@H](CC2CCCCC2)OC(=O)[C@H](C(C)C)NC(=O)[C@H](C)OC(=O)[C@@H](C(C)C)NC(=O)[C@@H](CC2CCCCC2)OC(=O)[C@H](C(C)C)NC(=O)[C@H](C)OC(=O)[C@@H](C(C)C)NC(=O)[C@@H](CC2CCCCC2)OC1=O | 141 nM | 63.6 nM | 141 nM | 173 nM | 392 nM | 314 nM | – | – |
| CC(C)[C@@H]1NC(=O)[C@H](C)OC(=O)[C@@H](C(C)C)NC(=O)[C@@H](CC2CCCCC2)OC(=O)[C@H]([C@@H](C)OC(C)(C)C)NC(=O)[C@H](C)OC(=O)[C@@H](C(C)C)NC(=O)[C@@H](CC2CCCCC2)OC(=O)[C@H](C(C)C)NC(=O)[C@H](C)OC(=O)[C@@H](C(C)C)NC(=O)[C@@H](CC2CCCCC2)OC1=O | 60 nM | 56.3 nM | 56.3 nM | 90 nM | 135 nM | 240 nM | – | – |
| CC(C)[C@@H]1NC(=O)[C@H](C)OC(=O)[C@@H](C(C)C)NC(=O)[C@@H](CC2CCCCC2)OC(=O)[C@H](C(C)C)NC(=O)[C@H](C)OC(=O)[C@@H](C(C)C)NC(=O)[C@@H](CC2CCCCC2)OC(=O)[C@H](Cc2ccc(OC(C)(C)C)cc2)NC(=O)[C@H](C)OC(=O)[C@@H](C(C)C)NC(=O)[C@@H](CC2CCCCC2)OC1=O | > 717 nM | > 717 nM | > 717 nM | > 717 nM | > 717 nM | > 717 nM | – | – |
| CC(C)[C@@H]1NC(=O)[C@H](C)OC(=O)[C@@H](C(C)C)NC(=O)[C@@H](CC2CCCCC2)OC(=O)[C@H]([C@@H](C)O)NC(=O)[C@H](C)OC(=O)[C@@H](C(C)C)NC(=O)[C@@H](CC2CCCCC2)OC(=O)[C@H](C(C)C)NC(=O)[C@H](C)OC(=O)[C@@H](C(C)C)NC(=O)[C@@H](CC2CCCCC2)OC1=O | 3.4 nM | 3.4 nM | 2.4 nM | 3.9 nM | 24 nM | 16 nM | – | – |
| CC(C)[C@@H]1NC(=O)[C@H](C)OC(=O)[C@@H](C(C)C)NC(=O)[C@@H](CC2CCCCC2)OC(=O)[C@H](C(C)C)NC(=O)[C@H](C)OC(=O)[C@@H](C(C)C)NC(=O)[C@@H](CC2CCCCC2)OC(=O)[C@H](Cc2ccc(O)cc2)NC(=O)[C@H](C)OC(=O)[C@@H](C(C)C)NC(=O)[C@@H](CC2CCCCC2)OC1=O | 67.3 nM | 37.4 nM | 89.7 nM | 164 nM | 396 nM | 239 nM | – | – |
| CC(C)C[C@H]1OC(=O)[C@H](C(C)C)NC(=O)[C@H](C)OC(=O)[C@@H](C(C)C)NC(=O)[C@@H](CC2CCCCC2)OC(=O)[C@H]([C@@H](C)OC(C)(C)C)NC(=O)[C@H](C)OC(=O)[C@@H](C(C)C)NC(=O)[C@@H](CC(C)C)OC(=O)[C@H](C(C)C)NC(=O)[C@H](C)OC(=O)[C@@H](C(C)C)NC1=O | 1.9 nM | 3.2 nM | 0.79 nM | 5.6 nM | 18 nM | 7.2 nM | – | – |
| CC(C)C[C@H]1OC(=O)[C@H](C(C)C)NC(=O)[C@H](C)OC(=O)[C@@H](C(C)C)NC(=O)[C@@H](CC(C)C)OC(=O)[C@H](C(C)C)NC(=O)[C@H](C)OC(=O)[C@@H](C(C)C)NC(=O)[C@@H](CC2CCCCC2)OC(=O)[C@H](Cc2ccc(OC(C)(C)C)cc2)NC(=O)[C@H](C)OC(=O)[C@@H](C(C)C)NC1=O | 40 nM | 46 nM | 24 nM | 30 nM | 68 nM | 91 nM | – | – |
| CC(C)C[C@H]1OC(=O)[C@H](C(C)C)NC(=O)[C@H](C)OC(=O)[C@@H](C(C)C)NC(=O)[C@@H](CC2CCCCC2)OC(=O)[C@H]([C@@H](C)O)NC(=O)[C@H](C)OC(=O)[C@@H](C(C)C)NC(=O)[C@@H](CC(C)C)OC(=O)[C@H](C(C)C)NC(=O)[C@H](C)OC(=O)[C@@H](C(C)C)NC1=O | 1.7 nM | 2.6 nM | 1.5 nM | 2.5 nM | 3.2 nM | 3.3 nM | 3.35 nM | 3.35 nM |
| CC(C)C[C@H]1OC(=O)[C@H](C(C)C)NC(=O)[C@H](C)OC(=O)[C@@H](C(C)C)NC(=O)[C@@H](CC(C)C)OC(=O)[C@H](C(C)C)NC(=O)[C@H](C)OC(=O)[C@@H](C(C)C)NC(=O)[C@@H](CC2CCCCC2)OC(=O)[C@H](Cc2ccc(O)cc2)NC(=O)[C@H](C)OC(=O)[C@@H](C(C)C)NC1=O | 1.7 nM | 2.4 nM | 0.88 nM | 4.3 nM | 4.8 nM | 3.2 nM | – | – |
| CC(C)C[C@H]1OC(=O)[C@H](C(C)C)NC(=O)[C@H](C)OC(=O)[C@@H](C(C)C)NC(=O)[C@@H](CC2CCCCC2)OC(=O)[C@H]([C@@H](C)OC(=O)CCCN(C)C(=O)OCc2ccc(O[C@@H]3O[C@H](C(=O)O)[C@@H](O)[C@H](O)[C@H]3O)c([N+](=O)[O-])c2)NC(=O)[C@H](C)OC(=O)[C@@H](C(C)C)NC(=O)[C@@H](CC(C)C)OC(=O)[C@H](C(C)C)NC(=O)[C@H](C)OC(=O)[C@@H](C(C)C)NC1=O | 24 nM | 30 nM | 18.6 nM | 78.1 nM | 120 nM | 42 nM | 30 nM | 150 nM |
| CC[C@H](C)[C@H]1OC(=O)[C@H](C(C)C)NC(=O)[C@H](C)OC(=O)[C@@H](C(C)C)NC(=O)[C@@H]([C@@H](C)CC)OC(=O)[C@H](C(C)C)NC(=O)[C@H](C)OC(=O)[C@@H](C(C)C)NC(=O)[C@@H]([C@@H](C)CC)OC(=O)[C@H](C(C)C)NC(=O)[C@H](C)OC(=O)[C@@H](C(C)C)NC1=O [BACILLISTATIN 1] | 0.75 nM | 0.39 nM | 0.53 nM | 1.3 nM | 0.82 nM | 1.2 nM | – | – |
